Test results taken from ChEMBL document CHEMBL4396895, “Identification and Optimization of Novel Cathepsin C Inhibitors Derived from EGFR Inhibitors” (J Med Chem, 2019).
Values belong to the compound of their own block, whether it stands above or below them. The source made the active and inactive calls. No cut-off for these calls is given here.

Tests used:
[1] = Intrinsic clearance in human liver microsomes assessed per mg protein measured after 60 mins in presence of NADPH by LC-MS/MS analysis; format: ADME, Microsome; conditions: read-out: CLH
[2] = biological target: T1, Dipeptidyl peptidase 1 (Homo sapiens, UniProt P53634); experiment: Inhibition of cathepsin C in human THP1 cells using H-Gly-Phe-AFC as substrate preincubated for 4 hrs followed by substrate addition and measured after 60 mins; format: cell-based
In short: (§1)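 THP1 or U937 cells, grown in RPMI 1640 with 10% FBS, were seeded at 1.0 × 10^6/mL. They were preincubated with threefold serial dilutions of compound for 4 h at 37 °C. H-Gly-Phe-AFC was then added from a 100 μM solution and fluorescence was read after 60 min at 37 °C. Values are means of at least two experiments.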

[3] = biological target: Epidermal growth factor receptor (Homo sapiens, UniProt P00533); experiment: Inhibition of EGFR (unknown origin) up to 10 uM using biotin-labelled peptide as substrate preincubated for 2 hrs followed by substrate addition and measured after 30 mins by HTRF FRET assay
In short: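 EGFR WT was used at 0.1 nM final in 50 mM HEPES pH 7.0, 0.02% NaN3, 0.01% BSA, 0.1 mM orthovanadate, 10 mM MgCl2, 2.5 mM DTT, 6.25 nM SEB. It was preincubated with compound for 2 h. Biotin-peptide (1.4 μM) and ATP (20 μM) were then added for 30 min at RT. Read-out was HTRF/TR-FRET (Ex 320, Em 615/665 nm) with a sigmoidal curve fit.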

[4] = biological target: T1, Dipeptidyl peptidase 1; experiment: Inhibition of cathepsin C in human U937 cells using H-Gly-Phe-AFC as substrate preincubated for 4 hrs followed by substrate addition and measured after 60 mins; format: cell-based; in short: as §1
[5] = biological target: T1, Dipeptidyl peptidase 1; experiment: Inhibition of CatL-activated recombinant human C-terminal His10-tagged cathepsin C (25 to 463 residues) expressed in mouse myeloma cells using Gly-Phe-AFC as substrate preincubated for 3 hrs followed by substrate addition and measured after 60 mins; format: cell-free
In short: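 Activated rhCatC was diluted to 4.4 nM in 25 mM MES, 50 mM NaCl, 5 mM DTT, 0.01% Triton X-100, pH 6.0. It was preincubated with compound (added in 10% DMSO) for 3 h at RT. Gly-Phe-AFC was then added to 100 μM final and read as fluorescence after 60 min. IC50 came from a sigmoidal nonlinear fit; values are means of at least two experiments.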

[6] = Intrinsic clearance in rat liver microsomes assessed per mg protein measured after 60 mins in presence of NADPH by LC-MS/MS analysis; format: ADME, Microsome; conditions: read-out: CLH
[7] = Intrinsic clearance in mouse liver microsomes assessed per mg protein measured after 60 mins in presence of NADPH by LC-MS/MS analysis; format: ADME, Microsome; conditions: read-out: CLH
[8] = biological target: T1, Dipeptidyl peptidase 1; experiment: Inhibition of cathepsin C (unknown origin)
In short: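 Enzyme preincubated with compound 3 h at RT. Gly-Phe-AFC added (100 μM final) and product fluorescence read after 60 min. IC50 from sigmoidal nonlinear regression, mean of at least two experiments.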

Structure (SMILES): C=CC(=O)Nc1cccc(Oc2nc(Nc3ccc(N4CCN(CC5CCCC5)CC4)cc3)ccc2Cl)c1
- IC50 [5]: > 10000 nM

Structure (SMILES): C=CC(=O)Nc1cc2c(Nc3ccc(F)c(Cl)c3)ncnc2cc1OCCCN1CCOCC1 [CANERTINIB]
- IC50 [8]: 2700 nM

Structure (SMILES): C=CC(=O)Nc1cccc(Oc2nc(Nc3ccc(N4CCN(CC5CC5)CC4)cc3)ccc2Cl)c1
- IC50 [5]: 783 nM

Structure (SMILES): C=CC(=O)Nc1cccc(Oc2nc(Nc3ccc(N4CCN(C)CC4)cc3OC)ccc2N2CCCCCC2)c1
- IC50 [5]: 271 nM

Structure (SMILES): C=CC(=O)Nc1cc(Oc2nc(Nc3ccc(N4CCN(C)CC4)nc3OC)ccc2N2CCCCC2)ccc1C
- microsomal CLint [1]: 6 µL/min/mg
- IC50 [2]: 6.5 nM
- IC50 [4]: 10 nM
- IC50 [5]: 28.6 nM
- microsomal CLint [6]: 13 µL/min/mg
- microsomal CLint [7]: 22 µL/min/mg

Structure (SMILES): C=CC(=O)Nc1cccc(Oc2nc(Nc3ccc(N4CCOCC4)cc3)ccc2Cl)c1
- IC50 [5]: > 10000 nM

Structure (SMILES): C=CC(=O)Nc1cccc(Oc2nc(Nc3ccc(N4CCN(C)CC4)cc3OC)ccc2N2CCCCC2)c1
- IC50 [5]: 221 nM

Structure (SMILES): C=CC(=O)Nc1cc(Nc2nccc(-c3cn(C)c4ccccc34)n2)c(OC)cc1N(C)CCN(C)C [OSIMERTINIB]
- IC50 [8]: 32900 nM

Structure (SMILES): C=CC(=O)Nc1cccc(Oc2nc(Nc3ccc(CCN)cc3)ccc2Cl)c1
- IC50 [5]: 2050 nM

Structure (SMILES): CN(C)C/C=C/C(=O)Nc1cc2c(Nc3ccc(F)c(Cl)c3)ncnc2cc1O[C@H]1CCOC1 [AFATINIB]
- IC50 [8]: > 10000 nM

Structure (SMILES): C=CC(=O)Nc1cccc(Oc2nc(Nc3ccc(N4CCNCC4)cc3)ccc2Cl)c1
- IC50 [5]: 499 nM

Structure (SMILES): C=CC(=O)Nc1cccc(Oc2nc(Nc3ccc(N4CCN(C)CC4)cc3OC)ccc2C#N)c1
- IC50 [5]: 835 nM

Structure (SMILES): C=CC(=O)Nc1cc(Oc2nc(Nc3ccc(N4CCN(C)CC4)cc3OC)ccc2N2CCCCC2)ccc1C(F)(F)F
- microsomal CLint [1]: 5.2 µL/min/mg
- IC50 [2]: 1.8 nM
- IC50 [4]: 2.4 nM
- IC50 [5]: 2.3 nM
- microsomal CLint [6]: 15.1 µL/min/mg
- microsomal CLint [7]: 15.4 µL/min/mg

Structure (SMILES): C=CC(=O)Nc1cccc(Oc2nc(Nc3ccc(N4CCN(C)CC4)cc3OC)ccc2N2CCCC2)c1
- IC50 [5]: 175 nM

Structure (SMILES): C=CC(=O)Nc1cc(Oc2nc(Nc3ccc(N4CCN(C(C)=O)CC4)cc3OC)ccc2N2CCCCC2)ccc1C
- IC50 [5]: 135 nM

Structure (SMILES): C=CC(=O)Nc1cc(Oc2nc(Nc3ccc(N4CCN(C)CC4)cc3OC)ccc2N2CCC(O)C2)ccc1C (racemic)
- IC50 [2]: 28.4 nM
- IC50 [4]: 49.4 nM
- IC50 [5]: 32.3 nM

Structure (SMILES): C#Cc1ccc(Nc2ccc(N3CCN(C)CC3)cc2OC)nc1Oc1cccc(NC(=O)C=C)c1
- IC50 [5]: 392 nM

Structure (SMILES): C=CC(=O)Nc1ccc(C)c(Oc2nc(Nc3ccc(N4CCN(C)CC4)cc3OC)ccc2N2CCCC2)c1
- IC50 [5]: 505 nM

Structure (SMILES): C=CC(=O)Nc1cccc(Oc2nc(Nc3ccc(N4CCN(C)CC4)cc3OC)ccc2N(C)C)c1
- IC50 [5]: 1520 nM

Structure (SMILES): C=CC(=O)Nc1cc(Oc2nc(Nc3ccc(N4CCC(N(C)C)CC4)cc3OC)ccc2N2CCCCC2)ccc1C
- microsomal CLint [1]: 2.5 µL/min/mg
- IC50 [2]: 1 nM
- IC50 [4]: 2.2 nM
- IC50 [5]: 15.6 nM
- microsomal CLint [6]: 4.1 µL/min/mg
- microsomal CLint [7]: 4 µL/min/mg

Further lines, results first:

- microsomal CLint [1]: 3.9 µL/min/mg
- IC50 [2]: 6.7 nM
- inhibition [3]: inactive
- IC50 [4]: 11.5 nM
- IC50 [5]: 4 nM
- microsomal CLint [6]: 11 µL/min/mg
- microsomal CLint [7]: 866 µL/min/mg
Structure (SMILES): C=CC(=O)Nc1cc(Oc2nc(Nc3ccc(N4CCN(C)CC4)cc3OC)ccc2N2CCCC2)ccc1C(F)(F)F

- IC50 [5]: 483 nM
Structure (SMILES): C=CC(=O)Nc1cccc(Oc2nc(Nc3ccc(N4CCN(C)CC4)cc3)ccc2Cl)c1

- microsomal CLint [1]: 2.9 µL/min/mg
- IC50 [2]: 2.7 nM
- inhibition [3]: inactive
- IC50 [4]: 5.8 nM
- IC50 [5]: 17.6 nM
- microsomal CLint [6]: 15 µL/min/mg
Structure (SMILES): C=CC(=O)Nc1cc(Oc2nc(Nc3ccc(N4CCN(C)CC4)cc3)ccc2N2CCCCC2)ccc1C

- IC50 [5]: > 10000 nM
Structure (SMILES): C=CC(=O)Nc1cccc(Oc2nc(Nc3ccc(N4CCN(C)CC4)cc3OC)ccc2N2CCCC2)c1C

- IC50 [5]: 2150 nM
Structure (SMILES): C=CC(=O)Nc1cccc(Oc2nc(Nc3cccc(CN)c3)ccc2Cl)c1

- IC50 [2]: 21.3 nM
- IC50 [4]: 70 nM
- IC50 [5]: 140 nM
Structure (SMILES): C=CC(=O)Nc1cc(Oc2nc(Nc3ccc(N4CCN(C)CC4)cc3OC)ccc2N2CCCC2)ccc1OC

- inhibition [3]: inactive
- IC50 [5]: 154 nM
Structure (SMILES): C=CC(=O)Nc1cc(Oc2nc(Nc3ccc(N4CCN(C)CC4)cc3OC)ccc2-c2ccccc2)ccc1C

- microsomal CLint [1]: 4.9 µL/min/mg
- IC50 [2]: 4.9 nM
- inhibition [3]: inactive
- IC50 [4]: 7.4 nM
- IC50 [5]: 34.1 nM
- microsomal CLint [6]: 9 µL/min/mg
- microsomal CLint [7]: 6 µL/min/mg
Structure (SMILES): C=CC(=O)Nc1cc(Oc2nc(Nc3ccc(N4CCN(C)CC4)cc3OC)ccc2N2CCCC(O)C2)ccc1C (racemic)

- IC50 [5]: 307 nM
Structure (SMILES): C=CC(=O)Nc1cc(Oc2nc(Nc3ccc(N4CCC(N(C)C)CC4)cn3)ccc2N2CCCCC2)ccc1C

- microsomal CLint [1]: 3.7 µL/min/mg
- IC50 [2]: 2.8 nM
- IC50 [4]: 4.7 nM
- IC50 [5]: 46.5 nM
- microsomal CLint [6]: 2 µL/min/mg
- microsomal CLint [7]: 3 µL/min/mg
Structure (SMILES): C=CC(=O)Nc1cc(Oc2nc(Nc3ccc(N4CCN(C)CC4)cc3OC)ccc2N2CCN(C)CC2)ccc1C

- IC50 [5]: 785 nM
Structure (SMILES): C=CC(=O)Nc1cccc(Oc2cccc(Nc3ccc(N4CCN(C)CC4)cc3OC)n2)c1

- IC50 [5]: 2100 nM
- IC50 [8]: 2100 nM
Structure (SMILES): C=CC(=O)Nc1cccc(Oc2nc(Nc3ccc(N4CCN(C)CC4)cc3OC)ncc2Cl)c1

- IC50 [5]: 1610 nM
Structure (SMILES): C=CC(=O)Nc1cccc(Oc2nc(Nc3ccc(N4CCN(C)CC4)cc3OC)ccc2C(F)(F)F)c1
